Compound activity as filed in PubChem BioAssay.
Sampled rows, rich in hits. Any-hit rate of the full collection: about 2.3%.
TRPC6 activator – activators of mouse TRPC6 channel; Q61143; HEK293-TRPC6 membrane potential dye fluorescence; hits give high values; B-score at 10 µM; actives 0.13% (n = 310,000); AID 2550;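 active means B-score of the integrated fluorescence ratio above library mean plus 3 SD, and starting fluorescence ratio within library mean plus 5 SD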;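 further: higher score means more depolarization so channel activation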
Target sequence (Q61143 whole entry, looked up): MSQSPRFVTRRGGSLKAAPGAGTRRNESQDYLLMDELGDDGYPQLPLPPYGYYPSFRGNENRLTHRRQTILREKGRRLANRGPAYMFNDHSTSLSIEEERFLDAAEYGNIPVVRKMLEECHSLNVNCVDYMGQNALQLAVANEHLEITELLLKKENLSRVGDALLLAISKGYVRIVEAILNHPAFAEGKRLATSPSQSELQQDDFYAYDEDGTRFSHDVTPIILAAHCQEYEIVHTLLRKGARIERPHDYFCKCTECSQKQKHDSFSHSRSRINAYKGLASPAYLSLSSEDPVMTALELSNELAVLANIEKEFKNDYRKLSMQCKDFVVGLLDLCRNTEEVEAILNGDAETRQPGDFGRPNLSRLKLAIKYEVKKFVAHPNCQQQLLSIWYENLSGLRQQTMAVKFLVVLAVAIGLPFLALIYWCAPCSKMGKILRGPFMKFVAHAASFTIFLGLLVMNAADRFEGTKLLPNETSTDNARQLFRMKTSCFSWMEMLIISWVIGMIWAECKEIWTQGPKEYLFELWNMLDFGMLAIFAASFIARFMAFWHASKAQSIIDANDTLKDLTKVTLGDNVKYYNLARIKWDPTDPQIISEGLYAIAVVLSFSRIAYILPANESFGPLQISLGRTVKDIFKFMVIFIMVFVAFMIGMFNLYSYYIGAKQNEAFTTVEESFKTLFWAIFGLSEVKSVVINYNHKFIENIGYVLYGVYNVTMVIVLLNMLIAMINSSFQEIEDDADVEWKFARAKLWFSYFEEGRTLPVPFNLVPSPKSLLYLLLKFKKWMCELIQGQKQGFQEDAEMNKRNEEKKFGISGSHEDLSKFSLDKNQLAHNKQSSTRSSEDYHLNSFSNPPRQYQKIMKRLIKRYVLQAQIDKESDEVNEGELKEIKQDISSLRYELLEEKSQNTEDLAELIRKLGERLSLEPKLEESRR
TRPC4 agonist – activators of mouse TRPC4 channel. Q9QUQ5. B-score at 10 µM. AID 2237. actives 0.49% (n = 310,000). HEK293 TRPC4beta/mu-opioid, Fluo4 calcium fluorescence; hits give high values;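 active means B-score above 5 SD of library B-scores, and initial fluorescence ratio not above library mean plus 5 SD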;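 further: positive B-score marks a calcium rise read as TRPC4 activation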
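Assay system: HEK293 stable line with TRPC4beta plus mu-opioid receptor. Times: dye 45 min RT, read 110 s. Measured by: kinetic Fluo4 calcium fluorescence. Measure: B score of integrated ratio. Controls: assay buffer as low control, maximal DAMGO as high control.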
TRPC6 inhibitor – mouse TRPC6 channel inhibition; HEK293-TRPC6, membrane potential dye, ACh-evoked depolarization; hits give low values; B-score at 10 µM; actives 1.1% (n = 310,000); AID 2553;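 active means B-score under library mean minus 3 SD, initial fluorescence not abnormally high, positive integrated signal ratio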;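 further: B-score derived from integrated fluorescence ratio over the kinetic read; more negative B-score means stronger inhibition of depolarization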
TRPC4 PAM – allosterically enhances the mouse TRPC4 cation channel | Q9QUQ5 | HEK293 TRPC4beta/mu-opioid, DAMGO EC20, Fluo-4 Ca2+ flux; hits give high values | B-score at 10 µM | actives 0.42% (n = 310,000) | AID 2227;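 active means B-score of calcium response area above 5 SD of library B-scores, with initial fluorescence ratio within 5 SD of library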
TRPC4 block – blocks the mouse TRPC4 cation channel; Q9QUQ5; HEK293 TRPC4beta/mu-opioid, DAMGO-evoked Fluo4 calcium flux; hits give low values; B-score at 10 µM; actives 0.39% (n = 300,000);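 active means B-score over 3 SD under the library average, no early fluorescence shift, positive overall ratio signal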
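Assay system: Stable TRPC4beta/mu-opioid receptor HEK293 cells | Reagent: DAMGO in two steps, submaximal then maximal | Compound dosing: Single concentration per test compound | Signal: Fluo4 Ca2+ flux fluorescence | Evaluation: Per-well B score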
TRPC4 sel inh 2 – mouse TRPC4 off-target activity of TRPC6 inhibitors, second screen | shares compounds with TRPC6 inhibitor | HEK293 TRPC4/MOR, membrane potential dye fluorescence; channel activated by saturating DAMGO dose | inhibition, % at 10 µM | actives 42% (n = 920) | AID 2776;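 active means compounds whose fluorescence signal differed from control wells by over 3 SD, either direction, in both duplicate plates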
TRPC4 spec – mouse TRPC4 off-target activity of TRPC6 inhibitors. shares compounds with TRPC6 inhibitor. HEK293 TRPC4/mu-opioid, membrane potential fluorescence. activity change, negative = inhibition, % at 10 µM. actives 61% (n = 920). AID 2777;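 active means rise or fall in signal beyond 3 SD of buffer-only wells in both replicate plates, either sign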;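 further: integrated kinetic ratio of fluorescence range over baseline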
HEK293 MPD ctr 2-1 – second check of TRPC6 inhibitor effects in parental HEK293 cells; shares compounds with TRPC6 inhibitor; parental HEK293 membrane potential dye fluorescence; maximal acetylcholine challenge after compound addition; signal change vs control, % at 10 µM; actives 31% (n = 920); AID 2779;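 active means membrane potential signal moving either way by over 3 SD of the maximum-effect control, in both duplicate plates, meaning non-specific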
HEK293 MPD ctr-1 – counter-screen for TRPC6 inhibitors: effect in parental HEK293 cells; shares compounds with TRPC6 inhibitor; parental HEK293 membrane potential dye fluorescence; membrane potential signal change, % at 10 µM; actives 60% (n = 920); AID 2780;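 active means membrane potential signal shifting up or down by more than 3 SD of buffer-only wells, on both duplicate plates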
HEK293 MPD ctr-2 – checks TRPC6 modulator effects in parental HEK293 cells; actives 51% (n = 2,400); shares compounds with TRPC6 inhibitor; AID 488924; membrane potential signal change, % at 10 µM; membrane potential dye fluorescence;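 active means membrane potential signal moves up or down beyond 5 SD from buffer-only wells, on both duplicate plates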
HEK293 MPD ctr 2-2 – second check of TRPC6 modulator effects in parental HEK293 cells; shares compounds with TRPC6 inhibitor; membrane potential dye fluorescence; after compound, maximal acetylcholine stimulation; inhibition, % at 10 µM; actives 14% (n = 2,400);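 active means membrane potential signal drops by more than 5 SD from the mean control signal, in both duplicate plates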
TRPC4/MOR mod – tests whether TRPC6 modulators also affect mouse TRPC4; actives 69% (n = 2,400); shares compounds with TRPC6 inhibitor; percent change from control (negative = decrease, positive = increase), % at 10 µM; AID 488927; HEK293 TRPC4/mu-opioid, membrane potential fluorescence;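 active means membrane potential signal moved up or down beyond 5 SD of buffer control wells, in both duplicate plates, actives on both sides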
TRPC4/MOR inh 2 – second check of whether TRPC6 modulators also affect mouse TRPC4. shares compounds with TRPC6 inhibitor. HEK293 TRPC4/mu-opioid, membrane potential dye fluorescence; stimulated with maximal-effect DAMGO. inhibition, % at 10 µM. actives 55% (n = 2,400). AID 488928;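 active means drop in membrane potential signal beyond 5 SD of the control wells in both duplicate plates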;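 further: TRPC4 counter screen for TRPC6 hits run under conditions tuned for TRPC6 not TRPC4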
TRPC6 block conf – mouse TRPC6 inhibitor confirmation; inhibition, % at 10 µM; AID 488960; actives 43% (n = 3,300); shares compounds with TRPC6 inhibitor; HEK293-TRPC6, membrane potential dye, ACh-evoked depolarization;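 active means fluorescence ratio falls more than 5 SD below the full-stimulation control mean, in both duplicate runs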;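 further: integrated fluorescence ratio of peak minus minimum over baseline after agonist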
TRPC6 act confirm – confirmation of mouse TRPC6 activators; HEK293-TRPC6 membrane potential dye fluorescence, FDSS; actives 11% (n = 2,800); activation, % at 10 µM; shares compounds with TRPC6 inhibitor;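 active means ratio signal rise beyond 5 SD above unstimulated control wells' mean, seen in both duplicate runs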
Of the large screens only hits and unclear results are named; the others gave an inactive call (follow-up assays come after a bar, where shown); ! = a repeat was not active.

COc1ccccc1C(=O)Nc1ccnn1C1CCN(CCCc2ccccc2)CC1	none
CC1Sc2ccc(S(=O)(=O)CCC(=O)NCc3cccs3)cc2NC1=O (stereo not given)	none
CC(C)C(NC(=O)/C=C/c1ccc(F)cc1)C(C)C	TRPC6 inhibitor -6.92 | TRPC4 sel inh 2 inactive | TRPC4 spec inactive | HEK293 MPD ctr 2-1 inactive | HEK293 MPD ctr-1 inactive | TRPC6 block conf inactive | TRPC6 act confirm inactive
Cc1ccc(SCCNC(=S)Nc2cc(C)ccc2C)cc1	none
OC(c1cccs1)(c1cccs1)C1C[N+]2(CF)CCC1CC2 (stereo not given)	TRPC6 inhibitor -6.44 | HEK293 MPD ctr-2 inactive | HEK293 MPD ctr 2-2 inactive | TRPC4/MOR mod inactive | TRPC4/MOR inh 2 inactive | TRPC6 block conf 40.0% | TRPC6 act confirm inactive
Cc1cc(Nc2cccc([N+](=O)[O-])c2)c2cccc(C)c2n1	TRPC6 inhibitor -6.8 | TRPC4 sel inh 2 62% | TRPC4 spec -24% | HEK293 MPD ctr 2-1 43% | HEK293 MPD ctr-1 -444% | TRPC6 block conf inactive | TRPC6 act confirm inactive
N=c1c(C(=O)NCC2CCCO2)cc2c(=O)n3ccccc3nc2n1C1CCCCC1 (stereo not given)	TRPC6 inhibitor -5.4 | HEK293 MPD ctr-2 -100% | HEK293 MPD ctr 2-2 inactive | TRPC4/MOR mod -24% | TRPC4/MOR inh 2 inactive | TRPC6 block conf inactive | TRPC6 act confirm inactive
O=C(COC(=O)CNS(=O)(=O)/C=C/c1ccccc1)Nc1cccc2ccccc12	none
C=CCn1c(SCC(N)=O)nc2scc(-c3ccc(C)o3)c2c1=O	none
O=C(CN1CCN(Cc2ccc(Cl)cc2)C1=O)NCCCN1CCOCC1	none
CCN(CC)CCCNC(=O)c1cc2nc3c(c(C(F)(F)F)n2n1)CCc1ccccc1-3	TRPC6 inhibitor -6.68 | TRPC4 sel inh 2 65.0% | TRPC4 spec inactive | HEK293 MPD ctr 2-1 inactive | HEK293 MPD ctr-1 0.8% | TRPC6 block conf inactive | TRPC6 act confirm inactive
COc1ccc(Nc2c3c(nc4ccccc24)CCC3)cc1	TRPC6 inhibitor -5.2, TRPC4 block -7 | HEK293 MPD ctr-2 157% | HEK293 MPD ctr 2-2 inactive | TRPC4/MOR mod 24% | TRPC4/MOR inh 2 36% | TRPC6 block conf inactive
Cc1cc2nc3ccc(N(C)C)cc3nc2cc1N	TRPC6 inhibitor -6.4 | HEK293 MPD ctr-2 -82% | HEK293 MPD ctr 2-2 inactive | TRPC4/MOR mod -42% | TRPC4/MOR inh 2 inactive | TRPC6 block conf inactive | TRPC6 act confirm inactive
CN(C)C(CNC(=O)c1ccc(NC(=O)c2cccs2)cc1)c1ccccc1 (stereo not given)	none
CCN1CCCC1CNC(=O)c1ccccc1Cl (stereo not given)	none
Cc1ccc(N2CCOCC2)c2c1C(=O)c1ccccc1C2=O	TRPC6 inhibitor -5.1 | HEK293 MPD ctr-2 -195.0% | HEK293 MPD ctr 2-2 inactive | TRPC4/MOR mod -33.5% | TRPC4/MOR inh 2 71.0% | TRPC6 block conf 43.0% | TRPC6 act confirm inactive
N#Cc1cc(Sc2ccccn2)c([N+](=O)[O-])cc1C#N	TRPC6 inhibitor -8.3 | TRPC4 sel inh 2 inactive | TRPC4 spec -21% | HEK293 MPD ctr 2-1 -78% | HEK293 MPD ctr-1 -320% | TRPC6 block conf 75% | TRPC6 act confirm inactive
c1ccc2c(N3CCCC3)nc(-c3ccncc3)nc2c1	TRPC6 inhibitor -7.25 | HEK293 MPD ctr-2 -248.0% | HEK293 MPD ctr 2-2 inactive | TRPC4/MOR mod -42.0% | TRPC4/MOR inh 2 35.0% | TRPC6 block conf 39.0% | TRPC6 act confirm inactive
CCCc1cc(=O)oc2cc(C)cc(OC(C)C(=O)NCc3ccccn3)c12 (stereo not given)	none
Cc1ccc(Cn2c(=N)n(CC(O)COc3ccccc3)c3ccccc32)cc1 (stereo not given)	TRPC4 agonist 72, TRPC6 inhibitor -5.9 | HEK293 MPD ctr-2 inactive | HEK293 MPD ctr 2-2 inactive | TRPC4/MOR mod 68% | TRPC4/MOR inh 2 115% | TRPC6 block conf 46%
C#CCOc1ccc(/C=C2/C(=O)ON=C2C)cc1Br	none
CCc1cc(-c2[nH]ncc2-c2nc3ccccc3n2C)c(O)cc1O	none
Cc1ccc(C)c(-c2csc(N)c2C(=O)OC(C)C)c1	none
COc1ccc(Nc2c(-c3ccc(C)cc3)nc3cnccn23)cc1	none
COc1ccc(C(=O)N/N=C/c2ccccn2)cc1OC	TRPC6 inhibitor -7 | HEK293 MPD ctr-2 -296% | HEK293 MPD ctr 2-2 inactive | TRPC4/MOR mod -50% | TRPC4/MOR inh 2 40% | TRPC6 block conf 38% | TRPC6 act confirm inactive
CCN(CC)CCn1c(NCc2ccco2)nc2ccccc21	none
Cc1oc2c(c1C(=O)O)C(=O)c1ccccc1C2=O	none
COCCCN1CC(=O)N2C(c3ccccc3)c3[nH]c4ccccc4c3C[C@H]2C1=O (stereo not given in full)	none
O=S(=O)(NCc1ccccn1)c1ccc2ccccc2c1	none
Cc1ccc2c(c1)c1c3n2CCN=C3CCC1	TRPC6 inhibitor -5 | HEK293 MPD ctr-2 -171% | HEK293 MPD ctr 2-2 inactive | TRPC4/MOR mod -28% | TRPC4/MOR inh 2 49% | TRPC6 block conf inactive | TRPC6 act confirm inactive
